Columns and labels:
[1] = molecular target: Cruzipain (Trypanosoma cruzi) (UniProt P25779); assay: Inhibition of recombinant Trypanosoma cruzi cruzain at 5 uM using Z-FR-AMC as substrate preincubated for 10 mins followed by substrate addition and measured at 12 sec interval for 5 mins by fluorimetric analysis relative to control; settings: time 15.0 min
How it was run: (§1)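 Recombinant rhodesain or cruzain (1 nM) in 0.1 M sodium acetate pH 5.5, 0.01% Triton X-100, 1 mM β-mercaptoethanol. Compound at a single concentration, either without or after 10 min enzyme pre-incubation. Inhibition is relative to DMSO, with E-64 as positive control. Done in duplicate (primary screen) or triplicate.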

[2] = molecular target: Cruzipain (Trypanosoma cruzi) (UniProt P25779); assay: Inhibition of recombinant Trypanosoma cruzi cruzain at 5 uM using Z-FR-AMC as substrate and measured at 12 sec interval for 5 mins without preincubation by fluorimetric analysis relative to control; how it was run: as §1
[3] = molecular target: Rhodesain (Trypanosoma brucei rhodesiense) (UniProt Q95PM0); assay: Inhibition of recombinant Trypanosoma brucei rhodesain expressed in Pichia pastoris at 5 uM using Z-FR-AMC as substrate and measured at 12 sec interval for 5 mins without preincubation by fluorimetric analysis relative to control; how it was run: as §1
Chain of Rhodesain (Trypanosoma brucei rhodesiense) (Q95PM0 1-450): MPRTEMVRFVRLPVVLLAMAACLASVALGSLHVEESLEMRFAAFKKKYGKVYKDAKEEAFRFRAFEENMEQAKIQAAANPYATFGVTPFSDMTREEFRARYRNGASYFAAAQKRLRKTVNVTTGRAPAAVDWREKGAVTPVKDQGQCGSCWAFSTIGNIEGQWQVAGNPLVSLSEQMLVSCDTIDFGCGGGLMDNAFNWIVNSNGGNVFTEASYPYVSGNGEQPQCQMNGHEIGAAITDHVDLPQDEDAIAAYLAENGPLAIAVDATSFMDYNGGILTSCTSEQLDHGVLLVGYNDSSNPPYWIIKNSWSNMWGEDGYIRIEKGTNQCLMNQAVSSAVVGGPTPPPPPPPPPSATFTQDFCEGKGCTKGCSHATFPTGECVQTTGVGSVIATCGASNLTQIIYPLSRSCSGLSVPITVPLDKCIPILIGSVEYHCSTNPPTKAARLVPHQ

[4] = molecular target: Rhodesain (Trypanosoma brucei rhodesiense) (UniProt Q95PM0); assay: Inhibition of recombinant Trypanosoma brucei rhodesain expressed in Pichia pastoris at 5 uM using Z-FR-AMC as substrate preincubated for 10 mins followed by substrate addition and measured at 12 sec interval for 5 mins by fluorimetric analysis relative to control; settings: time 15.0 min; how it was run: as §1

Chain of Cruzipain (Trypanosoma cruzi) (P25779 123-467 limits assumed): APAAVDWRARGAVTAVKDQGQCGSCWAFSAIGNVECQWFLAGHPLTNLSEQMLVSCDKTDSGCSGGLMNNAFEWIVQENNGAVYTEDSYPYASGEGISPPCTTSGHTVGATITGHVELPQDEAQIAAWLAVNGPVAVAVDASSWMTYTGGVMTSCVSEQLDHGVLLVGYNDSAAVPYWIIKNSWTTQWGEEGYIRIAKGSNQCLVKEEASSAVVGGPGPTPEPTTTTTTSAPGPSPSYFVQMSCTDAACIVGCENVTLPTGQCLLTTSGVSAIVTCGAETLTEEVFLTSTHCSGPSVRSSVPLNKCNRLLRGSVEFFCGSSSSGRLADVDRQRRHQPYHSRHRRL

Structure (SMILES) | inhibition [1] [%] | inhibition [2] [%] | inhibition [3] [%] | inhibition [4] [%]
O=C(c1ccccc1F)N(Cc1ccc(Cl)cc1)c1ccccn1 | 91.6 | 40.7 | 45.8 | 75
Cc1ccccc1OCCSc1nc2ccc(NC(=O)c3ccccc3)cc2s1 | 76.7 | 52.3 | 48.3 | 59
CCOc1ccccc1CNC(=O)C1c2ccccc2C(=O)N(CC(C)C)C1c1cccs1 (stereo not drawn) | 55.7 | 45.6 | 34.3 | 71.4
CCN(CC)CCNc1ncnc2c1[nH]c1ccc(Br)cc12 | 28.5 | 57 | 27.5 | 2.7
Clc1ccc2[nH]c3c(NCCCN4CCOCC4)ncnc3c2c1 | 62.5 | 67 | 48.9 | 72.9
CCOc1ccc(C2N(C)c3ccccc3N2C)cc1 | 48.3 | 21.8 | 30.3 | 57.7
CCCc1c(CC)c(=N)c2ccccc2n1C | 54.8 | 21.5 | 29.4 | 59.5
COCCN(C(=O)Cc1cccs1)C(C(=O)NCc1ccc(OC)cc1)c1ccc(C(C)C)cc1 (stereo not drawn) | 67.5 | 40.6 | 38.5 | 86.7
O=C1c2ccccc2-c2nnc(-c3ccc(Br)cc3)cc21 | 96.3 | 47.8 | 32.7 | 68.8
COc1ccc(C(=O)NC(c2ccc(Cl)cc2Cl)c2cc(Cl)c3cccnc3c2O)cc1 (stereo not drawn) | 49.5 | 77.6 | 27.9 | 20.2
COc1ccc(-c2nc3cc(Cc4ccc5[nH]c(-c6ccc(OC)cc6)nc5c4)ccc3[nH]2)cc1 | 79.9 | 100 | 98.6 | 98.7
CCCCCn1c(=N)n(CC(O)COc2cccc(C)c2)c2ccccc21 (stereo not drawn) | 87.2 | 55.2 | 40.2 | 69.9
O=C(CSc1ccc2nnc(-c3cccc(F)c3)n2n1)Nc1ccc2c(c1)OCO2 | 67.7 | 10.2 | 10.3 | 61.6
CN(N=O)C1=C(NC2CCCCC2)C(=O)c2ccccc2C1=O | 68.2 | 34.8 | 38.7 | 39.5
COc1cc(OC)c(N(C)C(=O)c2cc3c(s2)-c2ccccc2S(=O)(=O)C3)cc1Cl | 38.1 | 6.4 | 20.7 | 57.9
Cn1c(=O)c2cc(C(=O)NCCCN3CCCCCC3)sc2c2ccccc21 | 50.5 | 22.9 | 22.4 | 41.3
COc1cc2c3cc1Oc1c(OC)c(OC)cc4c1C(Cc1ccc(O)c(c1)Oc1ccc(cc1)CC3N(C)CC2)N(C)CC4 (stereo not drawn) | 41.7 | 22.4 | 19.7 | 51.4
CCC(C)NCC(O)(c1ccc(Cl)cc1)c1ccc(Cl)cc1 (stereo not drawn) | 67.2 | 32 | 29.1 | 80.9
O=C(NC1CCN(Cc2ccccc2)CC1)c1cc(-c2ccncc2)nc2ccc(Cl)cc12 | 56.5 | 15.2 | 20.9 | 41.2
O=C(Nc1ccc(-c2nc3cc(NC(=O)c4ccc(Cl)cc4)ccc3[nH]2)cc1)c1ccc(Cl)cc1 | 35.3 | 15 | 4.6 | 56.1
O=C(O)C1Cc2c([nH]c3ccccc23)C(c2ccc(Cl)cc2Cl)N1 (stereo not drawn) | 9.5 | 5 | 0.7 | 78.6
O=C(NC1CCN(Cc2ccccc2)CC1)c1cc(C(=O)NC2CCN(Cc3ccccc3)CC2)cc(C(=O)NC2CCN(Cc3ccccc3)CC2)c1 | 60.5 | 41 | 45.4 | 49.2
Oc1ccc(C(=C(Cl)Cl)c2ccc(O)cc2)cc1 | 60.5 | 31.1 | 22.6 | 62.1
COc1ccc(CNC(=O)c2cc3c(=O)n4ccccc4nc3n(CCc3ccccc3)c2=N)cc1 | 69.9 | 45.7 | 43.5 | 66.9
CCOC(=O)c1cnc2ccc(CC)cc2c1O | 5.8 | 6 | 0 | 52.4
Nc1ccc(-c2nc3cc(Oc4ccc(Oc5ccc6[nH]c(-c7ccc(N)cc7)nc6c5)cc4)ccc3[nH]2)cc1 | 91.5 | 88.6 | 13.3 | 78.2

Structure (SMILES) | inhibition [1] [%] | inhibition [2] [%] | inhibition [3] [%] | inhibition [4] [%]
COc1ccc(OC)c(C2C3=C(CC(C)(C)CC3=O)N(c3ccc(Cl)c(Cl)c3)C3=C2C(=O)CC(C)(C)C3)c1 | 72 | 28.5 | 16.6 | 53.3
CCCOCc1cc(CN2CCN(c3cccc(Cl)c3)CC2)c(O)c2ncccc12 | 75.3 | 37.1 | 36.4 | 87.6
CC(C)OCc1cc(CN2CCN(c3cccc(Cl)c3)CC2)c(O)c2ncccc12 | 98.2 | 49 | 8.3 | 83.7
COc1ccc(/C=C2/SC(Nc3ccc(F)cc3)=NC2=O)c(OC)c1 | 54.4 | 29.3 | 21.4 | 54.8
COc1cc(C(=O)ON=C(N)Cc2cccc3ccccc23)cc(OC)c1OC | 51.1 | 14 | 0 | 46.8
COc1ccc(C2c3ccc4ccccc4c3Oc3ncn(CCCN(C)C)c(=N)c32)cc1 (stereo not drawn) | 73.2 | 55.6 | 60.9 | 77.8
COc1nc(Nc2ccc(C(C)C)cc2)nc(OC)n1 | 44.2 | 16.8 | 25.9 | 53.8
Cc1ccc(N2C(=O)C3C(C2=O)C2(c4ccccc4)C(=O)C3(c3ccccc3)C(c3ccccc3)=C2c2ccccc2)cc1 (stereo not drawn) | 33.6 | 9.2 | 22.3 | 56.3
COc1ccc(C(=O)NC(c2ccccc2Cl)c2cc(Cl)c3cccnc3c2O)cc1 (stereo not drawn) | 100 | 17.1 | 29.4 | 49.4
CC(C)(C)c1ccc2c(c1)CN(Cc1ccc(Cl)cc1)CO2 | 51.5 | 52.3 | 28.8 | 61.3
O=C(Nc1cccc(-c2nc3ccccc3[nH]2)c1)c1cccc(NC(=O)c2ccco2)c1 | 94.7 | 96.7 | 40.1 | 53.9
COc1ccc(C2c3ccc4ccccc4c3Oc3ncn(CCCn4ccnc4)c(=N)c32)cc1OC (stereo not drawn) | 59.5 | 41.8 | 33.4 | 41
COc1ccc(/C=C2/SC(=Nc3ccccc3)NC2=O)cc1 | 73.8 | 43.1 | 35.6 | 70.5
Cc1ccc(Nc2nc(-c3ccccn3)cs2)cc1 | 19.8 | 17.3 | 4.7 | 80.9
Fc1ccc2[nH]c3c(NCCCN4CCOCC4)ncnc3c2c1 | 63.9 | 50.7 | 17.6 | 41.6
COc1cccc(C(=O)NC(c2ccc(C)cc2)c2cc(Cl)c3cccnc3c2O)c1 (stereo not drawn) | 54.5 | 8.7 | 31.4 | 43.9
CCc1ccc(Nc2cc(C)c3ccc(O)cc3n2)cc1 | 55 | 32.8 | 36.5 | 38.1
CCCCCC(=O)N1c2ccccc2N=C2CC(c3ccc(OC)c(OC)c3)CC(O)=C2C1c1ccc(C(F)(F)F)cc1 (stereo not drawn) | 50.7 | 17 | 26.7 | 46.4
CCOc1cc(CNC(C)C(O)c2ccccc2)cc(Cl)c1OCC (stereo not drawn) | 46.8 | 21.7 | 32.9 | 61.8
CC(O)(c1ccc(Cl)cc1)C(CN1CCCCC1)c1ccccc1 (stereo not drawn) | 54.1 | 11.9 | 13.9 | 50.4
Nc1ccc(-c2nc3cc(Cc4ccc5[nH]c(-c6ccc(N)cc6)nc5c4)ccc3[nH]2)cc1 | 98.2 | 20.2 | 86.6 | 90.1
COc1ccccc1C(=O)ON=C(N)Cc1cccc2ccccc12 | 54.9 | 32 | 1.4 | 54.3
CCCCCCc1cc2cc(-c3csc(/C=C/c4ccccc4)n3)c(=O)oc2cc1O | 38.3 | 8.9 | 28.6 | 51.2
Cc1ccnc(NC(c2cccc(OCc3ccccc3)c2)c2ccc3cccnc3c2O)c1 (stereo not drawn) | 51.3 | 6.7 | 0 | 16.2
COc1ccc(NC(=O)C2c3ccccc3C(=O)N(CC(C)C)C2c2cccs2)cc1 (stereo not drawn) | 0 | 3.3 | 0.1 | 78.7
O=C(Nc1ccc(-c2nc3ccccc3[nH]2)cc1)c1ccc(Cl)c(Cl)c1 | 86.9 | 17.4 | 42.8 | 18.3
